From ChEMBL document CHEMBL1158012, “Sapinofuranones A and B, two new 2(3H)-dihydrofuranones produced by sphaeropsis sapinea, a common pathogen of conifers” (J Nat Prod, 1999)

Columns and labels:
Type in all cases: organism-based
Details in all cases: in vivo
[1] = system: Hesperocyparis macrocarpa; experiment: Phytotoxicity against Cupressus macrocarpa var. lambertiana assessed as browning of twigs at 0.1 to 0.2 mg/ml after 96 hrs
How it was run: (§1)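 Severed cypress or pine twig cuttings were placed in 3 mL of test solution at 0.1-0.2 mg/mL for 96 h, then moved to distilled water. They were kept in a growth chamber at 23 °C, 60% relative humidity and low light. Symptoms were scored over 21 days.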

[2] = system: Hesperocyparis arizonica; experiment: Phytotoxicity against Cupressus arizonica assessed as sapwood stain like symptoms on seedlings at 0.1 to 0.2 mg/ml after 96 hrs
How it was run: (§2)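 A 0.1 mg/mL solution was injected into the cortical tissue 25 cm from the apex of 3-year-old cypress or 2-year-old pine seedlings. Stain, needle and blight symptoms were then scored.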

[3] = system: Pinus halepensis; experiment: Phytotoxicity against Pinus halepensis L assessed as appearance of severe needles on seedlings at 0.1 to 0.2 mg/ml after 96 hrs; how it was run: as §2
[4] = system: Pinus radiata; experiment: Phytotoxicity against Pinus radiata L assessed as yellowing of twigs at 0.1 to 0.2 mg/ml after 96 hrs; how it was run: as §1
[5] = system: Hesperocyparis macrocarpa; experiment: Phytotoxicity against Cupressus macrocarpa var. lambertiana assessed as sapwood stain like symptoms on seedlings at 0.1 to 0.2 mg/ml after 96 hrs; how it was run: as §2
[6] = system: Solanum lycopersicum; experiment: Phytotoxicity against Lycopersicon esculatum L var. Marmande assessed as browning of petioles and leaves at 0.05 to 0.1 mg/ml after 48 hrs
How it was run: (§3)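 Tomato (var. Marmande) seedlings were grown at 25 °C, 70-80% relative humidity and a 12 h photoperiod. Cuttings from 21-day-old seedlings were placed in 3 mL of solution at 0.05-0.1 mg/mL for 48 h, then moved to distilled water. Epinasty and browning were scored over 2 days.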

[7] = system: Pinus halepensis; experiment: Phytotoxicity against Pinus halepensis L assessed as yellowing of twigs at 0.1 to 0.2 mg/ml after 96 hrs; how it was run: as §1
[8] = system: Solanum lycopersicum; experiment: Phytotoxicity against Lycopersicon esculatum L var. Marmande assessed as appearance of epinasty on petioles at 0.05 to 0.1 mg/ml after 48 hrs; how it was run: as §3
[9] = system: Hesperocyparis arizonica; experiment: Phytotoxicity against Cupressus arizonica assessed as browning of twigs at 0.1 to 0.2 mg/ml after 96 hrs; how it was run: as §1
[10] = system: Cupressus sempervirens; experiment: Phytotoxicity against Cupressus sempervirens var. pyramidalis assessed as browning of twigs at 0.1 to 0.2 mg/ml after 96 hrs; how it was run: as §1
[11] = system: Pinus radiata; experiment: Phytotoxicity against Pinus radiata L assessed as appearance of severe needles on seedlings at 0.1 to 0.2 mg/ml after 96 hrs; how it was run: as §2
[12] = system: Cupressus sempervirens; experiment: Phytotoxicity against Cupressus sempervirens var. pyramidalis assessed as sapwood stain like symptoms on seedlings at 0.1 to 0.2 mg/ml after 96 hrs; how it was run: as §2

Measured: Activity

C/C=C/C=C\[C@H](O)[C@H]1CCC(=O)O1 [SAPINOFURANONE A]
Toxic: [1] | [2] | [3] | [4] | [5] | [6] | [7] | [8] | [9] | [10] | [11] | [12]

C/C=C/C=C\[C@@H](O)[C@H]1CCC(=O)O1 [SAPINOFURANONE B]
Toxic: [1] | [2] | [3] | [4] | [5] | [6] | [7] | [8] | [9] | [10] | [11] | [12]
